Consider four molecules from ChEMBL document CHEMBL4052593, “Pharmacokinetic Analysis and in Vivo Antitumor Efficacy of Taccalonolides AF and AJ” (J Nat Prod, 2017).

Series [1] concerns Liver. The series can be described thus: Intrinsic clearance in human liver microsomes in presence of NADPH by LC-MS/MS analysis. The series is classed as ADME, microsome.
Series [2] has as its system MDA-MB-435. The series can be described thus: Ratio of GI50 for human MDA-MB-435 cells in presence of 1% FBS to GI50 for human MDA-MB-435 cells in presence of 0.1% FBS. It is filed as functional. In short, it runs like this:
(§1)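 MDA-MB-435 human melanoma cells were kept in IMEM with 10% FBS. They were tested across a concentration range in 0.1, 1 or 10% serum using sulforhodamine B, with cell density at drug addition as the cytotoxicity baseline. GI50 in 1% or 10% serum was divided by GI50 in 0.1% serum. Three independent experiments, each concentration in triplicate.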

The subject of series [3] is Liver. Kind of series: Half life in human liver microsomes in absence of NADPH by LC-MS/MS analysis. The series is classed as ADME, microsome.
In series [4] the test system is MDA-MB-435. The series can be described thus: Ratio of GI50 for human MDA-MB-435 cells in presence of 10% FBS to GI50 for human MDA-MB-435 cells in presence of 0.1% FBS. It is filed as functional. The method, boiled down: as §1
The test system of series [5] is Mus musculus. The series can be described thus: Elimination half life in athymic nude mouse at 300 ug, iv after 2 hrs by LC-MS analysis. The settings on record: in vivo. It is filed as ADME, organism-based. In short, it runs like this:
(§2)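 Female athymic nude mice, 6–7 weeks old, got a 300 µg IV tail-vein bolus. Plasma was taken from 3–5 mice per time point (pre-dose, end of infusion, 0.25, 0.5, 1, 2 h), ethyl acetate-extracted and quantified by LC-MS against weighted (1/X2) calibration curves. Noncompartmental analysis: Cmax by inspection, t1/2 from the last two log points, AUC by linear trapezoid extrapolated to infinity, CL = dose/AUC.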

Series [6] relates to SCC-4. The series can be described thus: Antitumor activity against human SCC4 cells xenografted in athymic nude mouse assessed as tumor burden at 80 ug administered intratumorally on day 0 and day 3 measured on day 10 post dose. The series is classed as functional. In short, it runs like this: (§3)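 Female athymic nude mice, 6–7 weeks old, received 1 × 10^6 SCC-4 cells subcutaneously in the rear flank. Treatment began when tumors averaged 200 mm3. Under isoflurane, tumors were injected directly on days 0 and 3 with drug in 100 µL PBS with final 8% ethanol, or with vehicle only; the total dose was split between the two days. Calipers were read every 2–4 days and volume taken as width × length × height. Body weight and toxicity were monitored. Groups were compared over 17 days by two-way ANOVA with Tukey post-hoc; time for tumors to reach 1,500 mm3 was also tracked.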

In series [7] the test system is Mus musculus. Kind of series: Toxicity in athymic nude mouse xenografted with human SCC4 cells assessed as weight loss at 40 ug administered intratumorally on day 0 and day 3 measured up to 2 weeks. The settings on record: in vivo, other, 336 h. The method, boiled down:
(§4)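 SCC-4 cells (1 × 10^6) were implanted subcutaneously in the rear flank of 6–7 week old female athymic nude mice. At an average tumor volume of 200 mm3, mice were grouped. Tumors were injected on days 0 and 3 with drug in 100 µL PBS containing 8% ethanol, or vehicle, under isoflurane. Mice were monitored for weight loss and toxicity; tumors were measured with calipers every 2–4 days.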

A further series deals with HeLa. Kind of series: Antiproliferative activity against human HeLa cells after 48 hrs by SRB assay. The series is classed as functional, cell-based.
Series [8] has as its system MDA-MB-435. The series can be described thus: Antiproliferative activity against human MDA-MB-435 cells assessed as cell growth inhibition in presence of 1% FBS by sulforhodamine B assay. The series is classed as functional. The method, boiled down:
(§5)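 MDA-MB-435 cells, normally kept in IMEM with 10% FBS and gentamicin, were exposed to concentration-response series in medium holding 0.1%, 1% or 10% serum. Growth was measured by sulforhodamine B staining. Cell density at the time of drug addition marked the line between antiproliferative and cytotoxic effect. GI50 was taken from the curves. Three independent experiments were run, each concentration in triplicate, reported as mean ± SEM.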

For series [9], the system named is Mus musculus. Kind of series: AUC in athymic nude mouse at 300 ug, iv after 2 hrs by LC-MS analysis. The series is classed as ADME, organism-based. The arrangement: dose 300 ug, time < 2 hr, route intravenous. As to conditions: in vivo. In short, it runs like this: as §2
Series [10] deals with Liver. The series can be described thus: Half life in human liver microsomes in presence of NADPH by LC-MS/MS analysis. The series is classed as ADME, microsome.
For series [11], the system named is SCC-4. Kind of series: Antitumor activity against human SCC4 cells xenografted in athymic nude mouse assessed as tumor growth inhibition at 40 ug administered intratumorally on day 0 and day 3 measured up to 2 weeks. The series is classed as functional, cell-based. The method, boiled down: as §3
The test system of series [12] is Mus musculus. Kind of series: Clearance in athymic nude mouse at 300 ug, iv after 2 hrs by LC-MS analysis. The settings on record: in vivo. The series is classed as ADME, organism-based. In short, it runs like this:
as §2

For series [13], the system named is SCC-4. Kind of series: Antitumor activity against human SCC4 cells xenografted in athymic nude mouse assessed as reduction in tumor burden at 80 ug administered intratumorally on day 0 and day 3 measured on day 51 post dose. It is filed as functional, cell-based. In short, it runs like this: as §3
In series [14] the test system is Mus musculus. The series can be described thus: Cmax in athymic nude mouse at 300 ug, iv after 2 hrs by LC-MS analysis. The arrangement: dose 300 ug, route intravenous. As to conditions: in vivo. It is filed as ADME, organism-based. The method, boiled down: as §2
The test system of series [15] is MDA-MB-435. Kind of series: Antiproliferative activity against human MDA-MB-435 cells assessed as cell growth inhibition in presence of 10% FBS by sulforhodamine B assay. The series is classed as functional. In short, it runs like this:
as §5

In series [16] the test system is MDA-MB-435. The series can be described thus: Antiproliferative activity against human MDA-MB-435 cells assessed as cell growth inhibition in presence of 0.1% FBS by sulforhodamine B assay. The series is classed as functional. In short, it runs like this: as §5
Series [17] concerns MDA-MB-435. Kind of series: Antiproliferative activity against human MDA-MB-435 cells assessed as cell growth inhibition at 1 nM in presence of 0.1% FBS by sulforhodamine B assay relative to control. As to conditions: MDA-MB-435, read-out: GI.
The subject of series [18] is MDA-MB-435. The series can be described thus: Antiproliferative activity against human MDA-MB-435 cells assessed as cell growth inhibition at 1 nM in presence of 10% FBS by sulforhodamine B assay relative to control. The settings on record: MDA-MB-435, read-out: GI.
Series [19] concerns MDA-MB-435. Kind of series: Antiproliferative activity against human MDA-MB-435 cells assessed as cell growth inhibition at 1 nM in presence of 1% FBS by sulforhodamine B assay relative to control. The settings on record: MDA-MB-435, read-out: GI.
Series [20] has as its system SCC-4. Kind of series: Antitumor activity against human SCC4 cells xenografted in athymic nude mouse assessed as tumor growth inhibition administered intratumorally on day 0 and day 3 measured up to day 17 post dose. The series is classed as functional, cell-based. In short, it runs like this:
as §3

In a further series the test system is Plasma. Kind of series: Drug uptake in athymic nude mouse plasma at 300 ug, iv after 2 hrs by LC-MS analysis. The series is classed as ADME, organism-based. The settings on record: in vivo. The method, boiled down:
as §2

In series [21] the test system is SCC-4. The series can be described thus: Antitumor activity against human SCC4 cells xenografted in athymic nude mouse assessed as tumor growth inhibition at 40 to 80 ug administered intratumorally on day 0 and day 3 measured on day 17 post dose. The series is classed as functional, cell-based. In short, it runs like this: as §3
In series [22] the test system is SCC-4. The series can be described thus: Antitumor activity against human SCC4 cells xenografted in athymic nude mouse assessed as tumor growth inhibition at 20 ug administered intratumorally on day 0 and day 3 measured every 2 to 4 days up to 2 weeks. The series is classed as functional, cell-based. The method, boiled down: as §3
The subject of series [23] is Liver. The series can be described thus: Intrinsic clearance in human liver microsomes in absence of NADPH by LC-MS/MS analysis. The series is classed as ADME, microsome.
Series [24] has as its system SCC-4. The series can be described thus: Antitumor activity against human SCC4 cells xenografted in athymic nude mouse assessed as tumor growth inhibition at 40 to 80 ug administered intratumorally on day 0 and day 3 measured on day 14 post dose. The series is classed as functional, cell-based. The method, boiled down:
as §3

Series [25] deals with Mus musculus. The series can be described thus: Toxicity against athymic nude mouse xenografted with human SCC4 cells assessed as weight loss at 40 ug administered intratumorally on day 0 and day 3 measured up to day 17 post dose. As to conditions: in vivo, other. In short, it runs like this: as §4

The source made the active and inactive calls. The rule behind the calls is not given here.

With `CC(=O)CC(c1ccccc1)c1c(O)c2ccccc2oc1=O` (stereo not given) [WARFARIN], the CLH in the series with Liver [1] was 0 µL/min/mg.
On to `CC(=O)O[C@@H]1[C@H]2[C@H]3[C@H]([C@H](OC(C)=O)[C@H](OC(C)=O)[C@]2(C)[C@H]2[C@H](C)[C@H]4O[C@]45OC(=O)[C@@](C)(O)[C@]5(C)[C@H]12)[C@]1(C)[C@H](C[C@@H]2O[C@@H]2[C@@H]1OC(C)=O)C(=O)[C@@H]3O`, for which the figures for the RatioGI50 in the series on MDA-MB-435 [2] and in the series with MDA-MB-435 [4] were 1.2 and 1.9, respectively. The values for the t1/2 in the series with Liver [3] and in the series on Liver [10] were more than 4 h and 1.38 h, respectively. For the same molecule, the “beta t1/2” value with Mus musculus [5] worked out at 0.733 h. Also, the CLH in the series on Liver [1] worked out at 8.3 µL/min/mg. Further, the Activity in the series on SCC-4 [6] is reported as less than 1500 mm3; in the series on Mus musculus [7], “Non-Toxic”. This molecule also had an IC50 in the series on HeLa of 24 nM. For the same molecule, the GI50 in the series with MDA-MB-435 [8] was 30 nM; with MDA-MB-435 [15], 47 nM; with MDA-MB-435 [16], 25 nM. Also, the area under the curve (AUC) in the series with Mus musculus [9] was determined as 1300 ng·h/mL. Further, the TGI entry in the series with SCC-4 [11] is “Active”. This molecule also yielded a CL in the series on Mus musculus [12] of 240 mL/h. In the series on SCC-4 [13], the outcome was Active. In the series with Mus musculus [14], this molecule returned a Cmax of 8600 ng/mL.
Turning to `CC(=O)O[C@H]1C(=O)[C@@]2(C)[C@H]([C@H](OC(=O)c3ccccc3)[C@]3(O)C[C@H](OC(=O)[C@H](O)[C@@H](NC(=O)c4ccccc4)c4ccccc4)C(C)=C1C3(C)C)[C@]1(OC(C)=O)CO[C@@H]1C[C@@H]2O` [PACLITAXEL], the concentration for 50% growth inhibition (GI50) in the series with MDA-MB-435 [8] was found to be 1.9 nM; with MDA-MB-435 [15], 3.4 nM; with MDA-MB-435 [16] it was 1 nM. Moreover, the inhibition of growth at 0.001 µM was found to be 54% with MDA-MB-435 [17], 9% in the series with MDA-MB-435 [18] and 27% in the series on MDA-MB-435 [19].
As for `CC(=O)O[C@H]1[C@H]2[C@H]([C@@H]3[C@@H](O)[C@@H]4[C@H]([C@H](C)[C@H]5O[C@]56OC(=O)[C@@](C)(O)[C@]46C)[C@@]3(C)[C@H]1OC(C)=O)[C@@H](O)C(=O)[C@H]1C[C@@H]3O[C@@H]3[C@H](OC(C)=O)[C@]21C`, the RatioGI50 is 1.2 in the series on MDA-MB-435 [2] and 1.5 with MDA-MB-435 [4]. For the same molecule, the t1/2 in the series with Liver [3] was more than 4 h; in the series on Liver [10], 0.783 h. The “beta t1/2” value with Mus musculus [5] was 0.135 h. The CLH with Liver [1] was 15 µL/min/mg; with Liver [23], 300 µL/min/mg. The Activity in the series on SCC-4 [6] was less than 1500 mm3; with Mus musculus [25], “Non-Toxic”. In the series on HeLa, 4 nM corresponded to half-maximal inhibition (IC50). Besides, the GI50 in the series with MDA-MB-435 [8] came to 7 nM; in the series on MDA-MB-435 [15] it was 9 nM; in the series on MDA-MB-435 [16] it was 6 nM. Besides, the AUC in the series with Mus musculus [9] is 3500 ng·h/mL. Besides, in the series on SCC-4 [20], the TGI result is “Dose-dependent effect”. The molecule further returned a CL in the series on Mus musculus [12] of 85 mL/h. Moreover, in the series on Plasma, the Drug uptake entry is “Not Active”. In addition, the Cmax with Mus musculus [14] stood at 19000 ng/mL. Moreover, the TGI entry in the series with SCC-4 [21] and with SCC-4 [24] was “Active” throughout. Moreover, the TGI entry in the series with SCC-4 [22] is “inactive”.
